Results taken from ChEMBL document CHEMBL1165950, “Design and synthesis of new potent anticancer pyrazoles with high FLT3 kinase inhibitory selectivity” (Bioorg Med Chem, 2010).

What was measured:
Assay type in all cases: functional
COLO 205 = test: Cytotoxicity against human COLO205 cells assessed as cell growth at 100 nM after 48 hrs by sulforhodamine B assay; conditions: COLO 205, 48 h, read-out: Activity
UACC-62 = test: Cytotoxicity against human UACC62 cells assessed as cell growth at 100 nM after 48 hrs by sulforhodamine B assay; conditions: UACC-62, 48 h, read-out: Activity
MDA-MB-468 = test: Cytotoxicity against human MDA-MB-468 cells assessed as cell growth at 0.001 uM after 48 hrs by sulforhodamine B assay; conditions: MDA-MB-468, 48 h, read-out: Activity
ACHN [1] = test: Cytotoxicity against human ACHN cells assessed as cell growth at 100 nM after 48 hrs by sulforhodamine B assay; conditions: read-out: Activity
Outline: (§1)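 NCI-60 five-dose screen. Cells were grown in RPMI 1640 with 5% FBS and 2 mM L-glutamine, plated at 5000–40,000 cells/well and preincubated for 24 h. Time-zero plates were TCA-fixed. DMSO-solubilized drug was added at five concentrations (10-fold or ½-log serial dilutions) for 48 h at 37 °C, 5% CO2. Cells were TCA-fixed, stained with 0.4% SRB and read at 515 nm. Percent growth used time-zero, control and test absorbances.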

SN12C = test: Cytotoxicity against human SN12C cells assessed as cell growth at 100 nM after 48 hrs by sulforhodamine B assay; conditions: read-out: Activity
MDA-MB-231 [2] = test: Cytotoxicity against human MDA-MB-231 cells assessed as cell growth at 100 nM after 48 hrs by sulforhodamine B assay; conditions: MDA-MB-231, 48 h, read-out: Activity
[3] = Cytotoxicity against human RPMI8266 cells assessed as cell growth at 1 uM after 48 hrs by sulforhodamine B assay; conditions: read-out: Activity
A498 = test: Cytotoxicity against human A498 cells assessed as cell growth at 10 uM; conditions: read-out: Activity
Outline: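 Single-dose NCI-60 screen at 10 µM. Cells were grown in RPMI 1640 with 5% FBS and 2 mM L-glutamine, then treated for 48 h at 37 °C. Protein was measured by SRB staining with absorbance at 515 nm. Percentage growth was recorded, and inhibition percentage was calculated as 100 minus growth percentage.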

MDA-MB-231 [4] = test: Cytotoxicity against human MDA-MB-231 cells assessed as cell growth at 10 uM; conditions: read-out: Activity
Outline: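 NCI-60 screen: cells grown in RPMI 1640 with 5% FBS and 2 mM L-glutamine, plated at 5000–40,000 cells/well according to doubling time, and preincubated 24 h at 37 °C, 5% CO2. The single 10 µM dose (DMSO stock) was added, then incubated 48 h. Cells were TCA-fixed and stained with 0.4% SRB, read at 515 nm, and growth % calculated against time-zero and control plates.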

MOLT-4 = test: Cytotoxicity against human MOLT4 cells assessed as cell growth at 0.01 uM after 48 hrs by sulforhodamine B assay; conditions: MOLT-4, 48 h, read-out: Activity
HT-29 = test: Cytotoxicity against human HT-29 cells assessed as cell growth at 0.01 uM after 48 hrs by sulforhodamine B assay; conditions: HT-29, 48 h, read-out: Activity
M14 = test: Cytotoxicity against human M14 cells assessed as cell growth at 0.01 uM after 48 hrs by sulforhodamine B assay; conditions: M14, 48 h, read-out: Activity
SW-620 = test: Cytotoxicity against human SW620 cells assessed as cell growth at 0.001 uM after 48 hrs by sulforhodamine B assay; conditions: SW-620, 48 h, read-out: Activity
SF-295 = test: Cytotoxicity against human SF295 cells assessed as cell growth at 0.001 uM after 48 hrs by sulforhodamine B assay; conditions: SF-295, 48 h, read-out: Activity
K562 = test: Growth inhibition of human K562 cells after 48 hrs by sulforhodamine B assay; conditions: K562, 48 h
Outline: (§2)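 NCI 60-cell screen, five-dose mode. Cells grown in RPMI 1640 with 5% FBS and 2 mM L-glutamine and plated at 5000-40,000 cells/well according to doubling time. After 24 h preincubation, a Tz plate was TCA-fixed. Five concentrations (10-fold or 1/2 log dilutions) were applied for 48 h at 37 °C. SRB staining read at 515 nm. IC50 taken from [(Ti-Tz)/(C-Tz)]×100 = 50.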

HCT-15 = test: Growth inhibition of human HCT15 cells after 48 hrs by sulforhodamine B assay; conditions: HCT-15, 48 h; for CC50: read-out: LC50 (the source's name); outline: as §2
SNB-19 = test: Growth inhibition of human SNB19 cells after 48 hrs by sulforhodamine B assay; conditions: SNB-19, 48 h; for CC50: read-out: LC50 (the source's name); outline: as §2
Malme-3M = test: Growth inhibition of human MALME-3M cells after 48 hrs by sulforhodamine B assay; conditions: for CC50: read-out: LC50 (the source's name); outline: as §2
T47D = test: Cytotoxicity against human T47D cells assessed as cell growth at 0.01 uM after 48 hrs by sulforhodamine B assay; conditions: read-out: Activity
OVCAR-4 = test: Cytotoxicity against human OVCAR4 cells assessed as cell growth at 1 uM after 48 hrs by sulforhodamine B assay; conditions: OVCAR-4, 48 h, read-out: Activity
786-0 = test: Cytotoxicity against human 786-0 cells assessed as cell growth at 1 uM after 48 hrs by sulforhodamine B assay; conditions: 786-0, 48 h, read-out: Activity; outline: as §1
ACHN [5] = test: Cytotoxicity against human ACHN cells assessed as cell growth at 1 uM after 48 hrs by sulforhodamine B assay; conditions: read-out: Activity; outline: as §1
[6] = Cytotoxicity against human Hs 578T cells assessed as cell growth at 1 uM after 48 hrs by sulforhodamine B assay; conditions: read-out: Activity
BT-549 = test: Cytotoxicity against human BT549 cells assessed as cell growth at 1 uM after 48 hrs by sulforhodamine B assay; conditions: BT-549, 48 h, read-out: Activity; outline: as §1
HOP-92 = test: Cytotoxicity against human HOP92 cells assessed as cell growth at 10 uM after 48 hrs by sulforhodamine B assay; conditions: HOP-92, 48 h, read-out: Activity
NCI-H322M = test: Cytotoxicity against human NCI-H322M cells assessed as cell growth at 10 uM after 48 hrs by sulforhodamine B assay; conditions: read-out: Activity
NCI-H460 = test: Cytotoxicity against human NCI-H460 cells assessed as cell growth at 10 uM after 48 hrs by sulforhodamine B assay; conditions: NCI-H460, 48 h, read-out: Activity
HCT-116 = test: Cytotoxicity against human HCT116 cells assessed as cell growth at 10 uM after 48 hrs by sulforhodamine B assay; conditions: HCT-116, 48 h, read-out: Activity
OVCAR-5 = test: Cytotoxicity against human OVCAR5 cells assessed as cell growth at 10 uM after 48 hrs by sulforhodamine B assay; conditions: OVCAR-5, 48 h, read-out: Activity
SK-OV-3 = test: Cytotoxicity against human SKOV3 cells assessed as cell growth at 10 uM after 48 hrs by sulforhodamine B assay; conditions: SK-OV-3, 48 h, read-out: Activity

Row | SMILES | growth at 0.1 µM (COLO 205) [%] | growth at 0.1 µM (UACC-62) [%] | growth at 0.001 µM (MDA-MB-468) [%] | growth at 0.1 µM (ACHN [1]) [%] | growth at 0.1 µM (SN12C) [%] | growth at 0.1 µM (MDA-MB-231 [2]) [%] | growth at 1 µM [3] [%] | growth at 10 µM (A498) [%] | growth at 10 µM (MDA-MB-231 [4]) [%] | growth at 0.01 µM (MOLT-4) [%] | growth at 0.01 µM (HT-29) [%] | growth at 0.01 µM (M14) [%] | growth at 0.001 µM (SW-620) [%] | growth at 0.001 µM (SF-295) [%] | GI50 (K562) [µM] | LC50 (50% net cell kill) (K562) [µM] | TGI (K562) [µM] | GI50 (HCT-15) [µM] | TGI (HCT-15) [µM] | CC50 (HCT-15) [µM] | further results
1 | COc1cc(C)cc(-c2c(-c3ccnc(-c4ccc(C(C)=O)cc4)c3)cnn2CC#N)c1 | 102 | 89 | 92 | 90 | 92 | 86 | -4 | 83 | 63.8 | 99 | 96 | 86 | 96 | 98 | 0.795 | > 100 | > 100 | 3.14 | > 100 | > 100 | GI50 (SNB-19): > 100 µM; TGI (SNB-19): > 100 µM; CC50 (SNB-19): > 100 µM; GI50 (Malme-3M): 5.82 µM; TGI (Malme-3M): > 100 µM; CC50 (Malme-3M): > 100 µM; growth at 0.01 µM (T47D): 92%; growth at 1 µM (OVCAR-4): 27%; growth at 1 µM (786-0): 10%; growth at 1 µM (ACHN [5]): 21%; growth at 1 µM [6]: -23%; growth at 1 µM (BT-549): 17%; growth at 10 µM (HOP-92): -1%; growth at 10 µM (NCI-H322M): 70%; growth at 10 µM (NCI-H460): 2%; growth at 10 µM (HCT-116): -17%; growth at 10 µM (OVCAR-5): 72%; growth at 10 µM (SK-OV-3): 27%
2 | Cc1cc(O)cc(-c2nn(CC#N)cc2-c2ccnc(-c3ccc(Oc4ccccc4)cc3)c2)c1 | 99 | 84 | 91 | 95 | 86 | 85 | -20 | 93.9 | 46.7 | 93 | 104 | 96 | 93 | 99 | 4.87 | > 100 | 6.02 | 2.14 | 5.38 | 26.1 | GI50 (SNB-19): 1.07 µM; TGI (SNB-19): 23.4 µM; CC50 (SNB-19): 51.1 µM; GI50 (Malme-3M): 1.81 µM; TGI (Malme-3M): 3.58 µM; CC50 (Malme-3M): 7.12 µM; growth at 0.01 µM (T47D): 86%; growth at 1 µM (OVCAR-4): 21%; growth at 1 µM (786-0): -34%; growth at 1 µM (ACHN [5]): -4%; growth at 1 µM [6]: -23%; growth at 1 µM (BT-549): 4%; growth at 10 µM (HOP-92): -65%; growth at 10 µM (NCI-H322M): -89%; growth at 10 µM (NCI-H460): -88%; growth at 10 µM (HCT-116): -97%; growth at 10 µM (OVCAR-5): -89%; growth at 10 µM (SK-OV-3): -99%
3 | COc1cc(C)cc(-c2nn(CC#N)cc2-c2ccnc(-c3ccc(N(C)C)cc3)c2)c1 | -15 | 18 | 96 | 29 | 44 | 52 | 1 | 4.2 | -2.19 | 93 | 105 | 93 | 98 | 93 | 0.161 | > 100 | > 100 | 0.35 | 8.79 | > 100 | GI50 (SNB-19): 0.567 µM; TGI (SNB-19): > 100 µM; CC50 (SNB-19): > 100 µM; TGI (Malme-3M): > 100 µM; CC50 (Malme-3M): > 100 µM; growth at 0.01 µM (T47D): 104%; growth at 1 µM (OVCAR-4): 21%; growth at 1 µM (786-0): -8%; growth at 1 µM (ACHN [5]): 2%; growth at 1 µM [6]: -13%; growth at 1 µM (BT-549): -10%; growth at 10 µM (HOP-92): -13%; growth at 10 µM (NCI-H322M): 27%; growth at 10 µM (NCI-H460): -51%; growth at 10 µM (HCT-116): -44%; growth at 10 µM (OVCAR-5): 15%; growth at 10 µM (SK-OV-3): -40%
4 | Cc1cc(O)cc(-c2nn(CC#N)cc2-c2ccnc(-c3ccc(N(C)C)cc3)c2)c1 | 94 | 87 | 98 | 93 | 91 | 84 | 15 | 51.1 | 40.8 | 96 | 96 | 92 | 99 | 93 | 2.55 | > 100 | 32.8 | 3.36 | 18.2 | > 100 | GI50 (SNB-19): 4.54 µM; TGI (SNB-19): 43.9 µM; CC50 (SNB-19): > 100 µM; GI50 (Malme-3M): 4.56 µM; TGI (Malme-3M): 39.2 µM; CC50 (Malme-3M): > 100 µM; growth at 0.01 µM (T47D): 90%; growth at 1 µM (OVCAR-4): 27%; growth at 1 µM (786-0): 14%; growth at 1 µM (ACHN [5]): 18%; growth at 1 µM [6]: -15%; growth at 1 µM (BT-549): 4%; growth at 10 µM (HOP-92): -12%; growth at 10 µM (NCI-H322M): -11%; growth at 10 µM (NCI-H460): -59%; growth at 10 µM (HCT-116): -81%; growth at 10 µM (OVCAR-5): -18%; growth at 10 µM (SK-OV-3): -38%
5 | COc1cc(C)cc(-c2nn(CC#N)cc2-c2ccc(-c3cccc(C(C)=O)c3)nc2)c1 | 88 | 71 | 83 | 93 | 91 | 85 | 8 | 19.7 | 34.8 | 100 | 93 | 93 | 96 | 99 | 0.365 | > 100 | > 100 | 2.14 | > 100 | > 100 | GI50 (SNB-19): 6.62 µM; TGI (SNB-19): > 100 µM; CC50 (SNB-19): > 100 µM; GI50 (Malme-3M): 3.76 µM; TGI (Malme-3M): 96.4 µM; CC50 (Malme-3M): > 100 µM; growth at 0.01 µM (T47D): 93%; growth at 1 µM (OVCAR-4): 19%; growth at 1 µM (786-0): 15%; growth at 1 µM (ACHN [5]): 24%; growth at 1 µM [6]: -43%; growth at 1 µM (BT-549): 5%; growth at 10 µM (HOP-92): -17%; growth at 10 µM (NCI-H322M): -10%; growth at 10 µM (NCI-H460): -81%; growth at 10 µM (HCT-116): -53%; growth at 10 µM (OVCAR-5): -18%; growth at 10 µM (SK-OV-3): -36%
